The source of these data is PMC12892081 (Acta Pharmaceutica Sinica. B, 2025).

A short description of series [1]: In vitro skin penetration across excised rat skin. The settings on record: for skin permeability compared to the other CPPs: FAM-CPP conjugates, excised rat back skin, P < 0.01. The class given is in vitro ADME, SD rats. The gist of the method: (§1)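 Valia-Chien diffusion cells at 37 ± 0.5 °C, stirred at 250 rpm, with excised rat back skin or Berkshire pig skin. Donor held 50 μmol/L N-terminally FAM-labelled peptide or free FAM in 0.9% NaCl with 0.5% (v/v) DMSO. Receiver sampled at 0–5 h and replaced with fresh saline; fluorescence read at 492 nm. Cumulative amount and Papp derived; at least 4 replicates.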

Series [2] can be described thus: In vitro skin penetration across excised pig skin. Type of series: in vitro ADME, Berkshire pig. As to conditions: FAM-peptide conjugate vs free FAM, donor 50 μmol/L. In outline:
as §1

The next series concerns B16F10 cells. Put plainly: Calcein-AM/PI double staining of B16F10 cells. Type of series: cell-based. As to conditions: 15 μmol/L, 48 h, vs control group. In outline: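 B16F10 cells exposed 48 h to 15 μmol/L agents, then stained with a Calcein-AM/PI double staining kit (calcein marks live cells green, PI marks dead cells red). Imaged by inverted fluorescence microscopy.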

The subject of series [3] is human keratinocyte cells (HeKa cells). The series can be described thus: HeKa cell viability. The class given is cell-based. The settings on record: 50 μmol/L FAM-CPP conjugate, exposure 72 h, CCK-8, n = 3. In outline:
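HeKa cells exposed to 50 μmol/L FAM or FAM–peptide conjugate for 48 and 72 h. Viability read with CCK-8; n = 3.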

Where a SMILES comes first, the peptide text is derived from it. Bridges are numbered along the chain shown (N, C = ends). The star is where a group is joined. 5FAM = O=C1OC2(c3ccc(O)cc3Oc3cc(O)ccc32)c2ccc(C(=O)*)cc21

With `CC[C@H](C)[C@H](NC(=O)[C@H](CCC(N)=O)NC(=O)[C@H](CCCNC(=N)N)NC(=O)c1ccc2c(c1)C(=O)OC21c2ccc(O)cc2Oc2cc(O)ccc21)C(=O)N[C@@H](CCCCN)C(=O)N[C@@H](Cc1c[nH]c2ccccc12)C(=O)N[C@@H](Cc1c[nH]c2ccccc12)C(=O)N[C@@H](Cc1ccccc1)C(=O)N[C@@H](Cc1c[nH]c2ccccc12)C(=O)N[C@@H](Cc1c[nH]c2ccccc12)C(=O)N[C@@H](CCCNC(=N)N)C(=O)N[C@@H](CCCNC(=N)N)C(=O)N[C@@H](CCSC)C(=O)N[C@@H](CCCCN)C(=O)N[C@@H](Cc1c[nH]c2ccccc12)C(=O)N[C@@H](CCCCN)C(=O)N[C@@H](CCCCN)C(=O)O` [FAM-589WP] (5FAM-RQIKWWFWWRRMKWKK-OH), the “increase in Papp compared to free FAM, rat skin” value in series [1] (FAM-peptide conjugate vs free FAM, excised rat skin, donor 50 μmol/L) turned out to be 72 fold. For the same molecule, the “increase in Papp compared to free FAM, pig skin” value in series [2] came to 60 fold. `O=c1[nH]c(=O)n([C@H]2C[C@H](O)[C@@H](CO)O2)cc1F` [FUdR, 5-fluoro-2ʹ-deoxyuridine]: the “live cell density / dead cells by Calcein-PI staining” value in the series with B16F10 cells is given as “notable decrease in live cell density”. With `CC[C@H](C)[C@H](NC(=O)[C@H](CCCCN)NC(=O)[C@@H](NC(=O)[C@H](CCC(N)=O)NC(=O)[C@H](CCCNC(=N)N)NC(=O)c1ccc2c(c1)C(=O)OC21c2ccc(O)cc2Oc2cc(O)ccc21)[C@@H](C)CC)C(=O)N[C@@H](Cc1c[nH]c2ccccc12)C(=O)N[C@@H](Cc1ccccc1)C(=O)N[C@@H](CCC(N)=O)C(=O)N[C@@H](CC(N)=O)C(=O)N[C@@H](CCCNC(=N)N)C(=O)N[C@@H](CCCNC(=N)N)C(=O)N[C@@H](CCSC)C(=O)N[C@@H](CCCCN)C(=O)N[C@@H](Cc1c[nH]c2ccccc12)C(=O)N[C@@H](CCCCN)C(=O)N[C@@H](CCCCN)C(=O)O` [Penetratin], the “skin permeability compared to the other CPPs” value in series [1] (donor 50 μmol/L) is “significantly higher than the other CPPs”. Also, the “cytotoxicity to HeKa cells” value in series [3] was “did not display cytotoxicity”. On to `C[C@H](NC(=O)c1ccc2c(c1)C(=O)OC21c2ccc(O)cc2Oc2cc(O)ccc21)C(=O)N[C@H]1CSSC[C@@H](C(=O)NCC(=O)O)NC(=O)[C@H](CCC(N)=O)NC(=O)[C@H](Cc2c[nH]cn2)NC(=O)[C@H](CCC(N)=O)NC(=O)[C@H]([C@@H](C)O)NC(=O)[C@H](CO)NC(=O)CNC(=O)[C@H]([C@@H](C)O)NC1=O` [SPACE] (5FAM-ACTGSTQHQCG-OH; disulfide 2-10), for which the “permeability relative to the optimized peptide 589WP” value in series [1] (FAM conjugates, excised rat skin) was “about one-third the permeability of the optimized peptide 589WP”. Besides, the “permeability relative to wild-type penetratin” value in series [1] (FAM conjugates, excised rat skin (Fig. 1)) is given as “about half the permeability of wild-type penetratin”. For the molecule `CC[C@H](C)[C@H](NC(=O)[C@H](CCCCN)NC(=O)[C@H](CCCCN)NC(=O)[C@H](C)NC(=O)[C@H](CC(C)C)NC(=O)[C@H](C)NC(=O)[C@H](C)NC(=O)[C@H](CC(C)C)NC(=O)[C@H](C)NC(=O)[C@H](CCCCN)NC(=O)[C@H](CC(C)C)NC(=O)[C@H](CC(N)=O)NC(=O)[C@@H](NC(=O)[C@H](CCCCN)NC(=O)CNC(=O)[C@H](CC(C)C)NC(=O)[C@H](CC(C)C)NC(=O)[C@H](Cc1ccc(O)cc1)NC(=O)CNC(=O)[C@H](C)NC(=O)[C@H](CO)NC(=O)[C@H](CC(N)=O)NC(=O)[C@H](CC(C)C)NC(=O)[C@@H](NC(=O)[C@H](Cc1c[nH]c2ccccc12)NC(=O)CNC(=O)c1ccc2c(c1)C(=O)OC21c2ccc(O)cc2Oc2cc(O)ccc21)[C@@H](C)O)[C@@H](C)CC)C(=O)N[C@@H](CC(C)C)C(=O)O` [Transportan], the “skin permeability compared to the other CPPs” value in series [1] (donor 50 μmol/L) was “significantly higher than the other CPPs”.
